Source: PubChem
HTR2A ag = activates the mouse 5-HT2A serotonin receptor; CHO-K1 mHTR2A beta-arrestin complementation, luminescence; percent of 30 µM serotonin response; activation, % at 7.6 µM; P35363; hit rate 0.66% among 360,000;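 active means activation above a run cutoff, the mean activation of all tested compounds plus 3 SD, cut at about 14% in these data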;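 further: 0% = plate median of compound wells and 100% = 30 µM serotonin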
CCR6 antag = blocks CCL20-driven beta-arrestin recruitment at human CCR6. P51684. CHO-K1 CCR6 PathHunter beta-arrestin, luminescence, CCL20-stimulated. inhibition, % at 20 µM. AID 493098. hit rate 0.49% among 340,000;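 active means compounds whose inhibition of the agonist-driven luminescence signal at 20 µM reaches about 50%, limit read from the data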;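 further: cells stimulated with CCL20 at 14 nM final; plate controls were DMSO with CCL20 for no effect and DMSO without agonist for full effect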
APJ ag = activates the human apelin receptor APJ. P35414. AID 2520. hit rate 0.11% among 330,000. activation, % at 20 µM. CHO-K1 APJ PathHunter beta-arrestin, luminescence; 0% DMSO wells, 100% apelin;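 active means activation more than six SD over the plate average, tested at 20 µM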;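 further: 0% = DMSO alone and 100% = apelin-13 at 10 nM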
Target sequence (P35414 whole entry, looked up): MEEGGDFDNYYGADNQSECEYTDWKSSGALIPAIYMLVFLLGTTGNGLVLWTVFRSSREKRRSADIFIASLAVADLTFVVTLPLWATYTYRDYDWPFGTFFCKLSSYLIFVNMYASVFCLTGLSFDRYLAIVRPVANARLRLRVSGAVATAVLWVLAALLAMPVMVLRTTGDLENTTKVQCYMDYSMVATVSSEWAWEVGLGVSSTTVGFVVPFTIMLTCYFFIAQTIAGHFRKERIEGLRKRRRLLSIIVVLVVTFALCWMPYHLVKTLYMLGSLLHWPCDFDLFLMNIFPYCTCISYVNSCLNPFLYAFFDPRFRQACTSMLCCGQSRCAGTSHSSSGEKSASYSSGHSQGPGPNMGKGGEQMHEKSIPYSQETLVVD
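Test system – PathHunter CHO-K1 APJ (AGTRL-1) beta-arrestin reporter cells · Input – 1000 cells/well · Compound – single test compound dose, 20 µM final, 1% DMSO · Times – compound stimulation 90 min at 25 °C, detection 60 min · Technique – beta-gal luminescence · Read-out basis – APJ–arrestin association signal · Control set – negative DMSO alone, positive Apelin-13 at 10 nM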
EBI2 block = antagonists of human EBI2 receptor. inhibition, % at 5 µM. hit rate 0.81% among 360,000. AID 651636. P32249. EBI2 beta-arrestin recruitment, luminescence, 7a,25-OHC stimulated; in the data active means inhibition above about 38%;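 further: enzyme fragment complementation signal reports receptor beta-arrestin coupling in cells; 0% = agonist plus DMSO wells and 100% = wells without agonist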
APJ antagonist = APJ receptor antagonism | P35414 | CHO-K1 APJ beta-arrestin complementation, luminescence | inhibition, % at 20 µM | hit rate 0.32% among 330,000;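 active means inhibition above about 40% at 20 µM, limit read from the data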;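 further: cells challenged with 10 nM apelin-13 agonist together with compound; plate controls were apelin-13 plus DMSO wells for no effect and DMSO wells lacking apelin-13 for full effect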
CXCR6 inh = blocks human CXCR6 beta-arrestin recruitment; O00574; CHO-K1 PathHunter CXCR6 beta-arrestin, luminescence; inhibition, % at 20 µM; hit rate 0.36% among 360,000; in the data active means inhibition above about 34%, passing the limit was not always enough;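 further: antagonist mode with CXCL16 agonist at 10 nM final; 0% = 10 nM CXCL16 with DMSO and 100% = unstimulated wells without agonist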
EBI2 conf = confirmation of human EBI2 receptor antagonists; shares compounds with EBI2 block; EBI2 beta-arrestin luminescence, 7a,25-OHC antagonism; inhibition, % at 5 µM; hit rate 29% among 2,400;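 active means inhibition of at least 50%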
EBI2 ag = counter-screen for EBI2 antagonists: EBI2 agonist activity. shares compounds with EBI2 block. EBI2-expressing cells, agonist mode, luminescence, 60 min; 0% vehicle, 100% 7α,25-dihydroxycholesterol control. activation, % at 5 µM. 2,400 tested, under 10 active. AID 652000;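 active means activation of at least 50%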
bGal cs = beta-galactosidase inhibition counter-screen; inhibition, % at 5 µM; purified beta-galactosidase, luminescent Galacton Star, 15 min; hit rate 1% among 2,400; shares compounds with EBI2 block;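 active means replicate-average signal at least 3 plate SD below neutral wells, shown as high inhibition, flagging enzyme-inhibiting false positives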;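 further: 0% = DMSO wells with enzyme and 100% = wells lacking enzyme; higher means stronger loss of beta-gal luminescence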
* marks the source's active call; other numbers are inactive results; nt = no result shown. Rows were chosen to be rich in hits. Some 2.1% of all compounds tested hit in one or more screens of this group.

SMILES	HTR2A ag	CCR6 antag	APJ ag	EBI2 block	APJ antagonist	CXCR6 inh	EBI2 conf	EBI2 ag	bGal cs
Cc1ccc(C(C)C)c(OCc2ccc(C(=O)N/N=C/c3ccc(C(=O)O)cc3)cc2)c1	2	8	-2	40*	-5	-3	8	0	8
Cn1c2c(c3ccccc31)CCN1CCC[C@]21c1ccccc1	-9	-3	-3	5	-5	8	nt	nt	nt
O=C1C=C(c2cc(Cl)cc(Cl)c2)C[C@@H](c2ccc(F)cc2)C1	-9	18	-3	48*	13	0	22	0	6
COc1ccc([C@H]2CC(=O)C=C(c3ccc4ccn(C)c4c3)C2)cc1	4	22	-2	73*	11	3	44	1	4
O=C(CN1CCN(S(=O)(=O)c2ccc(Cl)cc2)CC1)NCC1(N2CCOCC2)CCCCC1	-3	7	-5	5	-13	-2	nt	nt	nt
Brc1cccc(CN2CCCCCCC2)c1	1	17	4	1	27	0	nt	nt	nt
CC(C)(C)c1ccc(CNC(=O)C2CCCN2C(=O)Nc2ccccc2)cc1 (configuration not stated)	-4	4	-2	7	-29	2	nt	nt	nt
CC(=O)c1nn(-c2ccc(Br)cc2)cc1C(=O)c1ccccc1	2	5	-5	52*	10	-1	43	0	8
CC(C)C[C@H]1CN(CCCC[C@@H]2CNC(=O)C(=O)N2CCc2ccccc2)C(=O)C(=O)N1CCc1ccccc1	-1	nt	nt	-1	nt	-4	nt	nt	nt
O=C(COc1ccc(Br)cc1)N/N=C1/SCC(=O)N1Cc1ccccc1	-2	0	1	49*	6	-11	12	1	5
CCCN(CCC)C(=O)c1oc2ccccc2c1NC(=O)Cc1cccc(OC)c1	-1	16	0	-1	5	-1	nt	nt	nt
CCOc1ccc(NC(=S)Nc2ccc(F)cc2)cc1	-1	-11	-2	59*	9	-8	41	0	8
COc1ccc([C@H]2CC(=O)C=C(c3ccc(Cl)c(Cl)c3)C2)cc1	2	17	0	80*	5	2	57*	0	8
CCOC(=O)[C@H]1[C@H]2COc3ccc(Cl)cc3[C@@H]2N2C(=O)c3ccc(F)cc3NC(=O)[C@@]12C	1	15	-6	-2	4	8	nt	nt	nt
CCn1c(CNC(=O)c2ccccc2OC)nnc1SCC(=O)c1ccc(F)cc1	2	12	0	-4	-5	0	nt	nt	nt
Cc1nnc(SCC(=O)Nc2sc3c(c2C(N)=O)CCC(C)C3)[nH]c1=O (configuration not stated)	2	7	-2	-6	7	-3	nt	nt	nt
O=C(/C=C/c1ccc(Cl)c(C(F)(F)F)c1)N1CCN(c2ccccn2)CC1	7	16	-3	48*	9	-3	37	1	3
O=C(CCc1ccccc1)N1CCCC(Nc2ccc(F)cc2)C1 (configuration not stated)	-5	10	0	6	-15	-1	nt	nt	nt
CCOc1ccc(NC(=S)Nc2ccccc2C2(C)CC2)cc1	3	22	-1	60*	7	1	20	2	4
Cc1cc(C2=CC(=O)C[C@H](c3ccc(F)cc3)C2)ccc1F	-2	nt	nt	49*	nt	-8	27	0	6
O=C(NN=Cc1c[nH]c2ccccc12)NN=Cc1c[nH]c2ccccc12	-2	nt	nt	74*	nt	-6	62*	1	5
COc1ccc(NC(=O)CSc2nc3ccsc3c(=O)n2CCC(=O)O)cc1	2	nt	nt	-3	nt	-5	nt	nt	nt
COC(=O)[C@]12CCCCC=C1N(Cc1ccc3c(c1)OCO3)C(=O)[C@H](CC(=O)N1CCC(c3ccccc3)CC1)C2	4	nt	nt	13	nt	nt	nt	nt	nt
COc1ccc(CCNC(=O)C2CCC(=O)N(CC3CCCCC3)C2)cc1 (configuration not stated)	6	3	-4	6	2	5	nt	nt	nt
Cc1cccc(OCCNc2cc(N3CCOCC3)ccc2[N+](=O)[O-])c1	0	22	0	64*	1	8	48	1	9
SMILES	HTR2A ag	CCR6 antag	APJ ag	EBI2 block	APJ antagonist	CXCR6 inh	EBI2 conf	EBI2 ag	bGal cs
CCOc1ccc2oc(C(=O)N3CC(C)OC(C)C3)c(C)c2c1 (configuration not stated)	-6	-1	-5	11	10	-1	nt	nt	nt
COC(=O)c1ccc(COc2ccc(/C=C(\C#N)c3nc4ccccc4[nH]3)cc2OC)o1	0	11	6	-9	-22	-1	nt	nt	nt
CCN1CCN(C(=O)c2cc(=O)c3cc(C)ccc3o2)CC1	2	-4	-3	67*	22	0	42	0	9
Cn1c(=O)c2c(nc(N/N=C/c3ccc(OC(=O)c4ccco4)cc3)n2Cc2ccccc2Cl)n(C)c1=O	2	-3	1	54*	-12	-10	34	0	11
O=C(CSc1ccc(Br)cc1)Nc1ccccc1Oc1ccccc1	-1	5	-1	54*	0	-10	21	0	-14
O=C(COC(=O)/C=C/c1ccc(Cl)cc1)NCCN1C(=O)CSC1=O	2	16	-2	46*	3	0	46	4	6
CC(=O)Nc1ccc(C(=O)OCC(=O)N2CCC(Cc3ccccc3)CC2)cc1	-5	-11	0	4	14	-13	nt	nt	nt
Cn1ncc(Br)c1NC(=O)Nc1ccc(Cl)cc1	-1	-2	-3	-4	0	-2	nt	nt	nt
Cc1ccc(NC(=O)COC(=O)Cn2cnc3ccccc32)c(C)c1	-1	3	-3	5	-2	1	nt	nt	nt
O=C(c1c(F)cccc1F)N1CCCc2ccccc21	2	16	-2	0	12	6	nt	nt	nt
Nc1ccn([C@@H]2O[C@H](C(=O)N[C@H](CO)c3ccccc3)[C@@H](O)[C@H]2O)c(=O)n1	2	nt	nt	-18	nt	1	nt	nt	nt
Cc1cccc(NCc2ccc(O)c3ncccc23)c1C	-1	1	-4	-8	-1	0	nt	nt	nt
COc1cc(/C=C/C(=O)NCCn2c(C)cc3ccccc32)cc(OC)c1OC	-3	7	-1	9	-3	0	nt	nt	nt
COC(=O)[C@@]1(Cc2ccc(F)cc2)[C@H]2c3cc(C(=O)N4CCCC4)n(CCc4c[nH]c5ccccc45)c3C[C@H]2CN1C(=O)c1ccccc1	4	nt	nt	53*	nt	11	24	0	-8
Cc1ccc(/C=N/NC(=O)CNC(=O)c2ccc(S(=O)(=O)N(C)C)cc2)cc1	0	2	-1	45*	-3	-3	29	0	7
CC1CCCC(N2CCN(C(=O)c3ccc([N+](=O)[O-])cc3)CC2)C1 (configuration not stated)	3	8	1	38	20	-6	nt	nt	nt
S=C(N/N=C/c1ccc(Br)cc1)N1CCCCC1	1	17	-7	37	11	-6	nt	nt	nt
